Measured values taken from ChEMBL document CHEMBL1128475, “Synthesis, pharmacologic activity, and structure-activity relationships of a series of propafenone-related modulators of multidrug resistance” (1995).
pEC50: −log10 of the molar value.

Key:
CCRF-CEM [1] = experiment: The chemosensitizing effect was measured against P-glycoprotein expressing CCRF-CEM cells in the presence of […]; format: functional; conditions: Homo sapiens, read-out: ED50 (the source's name)
Method in brief: (§1)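 CCRF-CEM vcr 100 cells (selected stepwise in vincristine; kept in 100 ng/mL vincristine until 1 week before use), RPMI 1640 with 10% FCS. Cytotoxicity of daunomycin or etoposide by MTT reduction, formazan dissolved in 2-propanol/0.04 N HCl, absorbance read. Modifier at 5 μM; six toxin concentrations, triplicate points, ED50 estimated. Reversion potency = toxin ED50 without/with modifier.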

CCRF-CEM [2] = experiment: The reversion potency of compound was measured against P-glycoprotein expressing CCRF-CEM cells and expressed as the ratio of ED50 in the absence and presence […]; format: functional, Homo sapiens
CCRF-CEM [3] = experiment: The percentage uptake of [3H]daunomycin in resistant CCRF-CEM vcr 100 cells to sensitive CCRF-CEM cells in presence of the compound.; format: functional, cell-based; conditions: Homo sapiens
Method in brief: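 Rapid-centrifugation uptake. Resistant CCRF-CEM vcr 100 and sensitive CCRF-CEM cells at 5×10^6 cells/mL in RPMI 1640 with 2% FCS. Modifier (final 5 μM, from 100× DMSO stock) added 10 min before [3H]daunomycin (0.4 μCi/mL; total daunomycin final 1 μmol/L). Sampled at 0–60 min, spun through phthalate oil, pellets solubilized in NaOH/SDS, counted by LSC. Expressed as % of sensitive-cell uptake.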

CCRF-CEM [4] = experiment: The reversion potency of compound was measured against P-glycoprotein expressing CCRF-CEM cells and expressed as the ratio of ED50 in the absence and presence of etoposide; format: functional, Homo sapiens; method in brief: as §1
CCRF-CEM [5] = experiment: The effective dose was measured against P-glycoprotein expressing CCRF-CEM cells in the presence of 5 uM etoposide; format: functional; conditions: Homo sapiens, read-out: ED50 (the source's name); method in brief: as §1
CCRF-CEM [6] = experiment: The effective dose was measured against P-glycoprotein expressing CCRF-CEM cells in the presence of […]; format: functional; conditions: Homo sapiens, read-out: ED50 (the source's name); method in brief: as §1

pEC50 (CCRF-CEM [5]) | pEC50 (CCRF-CEM [6]) | SMILES | pEC50 (CCRF-CEM [1]) | RP (CCRF-CEM [2]) | Uptake (CCRF-CEM [3]) | RP (CCRF-CEM [4])
– | – | O=C(CCc1ccccc1)c1ccccc1OCC(O)CN1CCCC1 (stereo not given) | 7.15 | 20 | – | –
– | – | CCCN(C)CC(O)COc1ccccc1C(=O)CCc1ccccc1 (stereo not given) | 7.26 | 26 | – | –
– | – | CC(C)N(CC(O)COc1ccccc1C(=O)CCc1ccccc1)C(C)C (stereo not given) | 7.19 | 22 | 82% | –
6.19 | – | Cc1ccccc1N1CCN(CC(O)COc2ccccc2C(=O)CCc2ccccc2)CC1 (stereo not given) | 7.37 | 33 | 96% | 5.4
– | – | CCCNCC(O)c1oc2ccccc2c1CCc1ccccc1 (stereo not given) | 6.70 | 7 | – | –
5.47 | – | CCN(CC)CC(O)COc1ccccc1C(=O)CCc1ccccc1 (stereo not given) | 6.94 | 12 | 68% | –
– | – | CC(=O)c1ccccc1OCC(O)CN1CCCCC1 (stereo not given) | 6.11 | 2 | – | –
– | – | O=C(CCc1ccccc1)c1ccccc1OCC(O)CN1CCOCC1 (stereo not given) | 6.44 | 4 | – | –
5.99 | – | O=C(CCc1ccccc1)c1ccccc1OCC(O)CN1CCN(c2ccc(F)cc2)CC1 (stereo not given) | 7.39 | 34 | 92% | 3.4
5.48 | – | O=C(CCc1ccccc1)c1ccccc1OCC(O)CN1CCCCC1 (stereo not given) | 7.34 | 30 | 83% | 1.1
– | – | CCN(CC)CC(O)COc1ccccc1C(=O)c1ccccc1 (stereo not given) | 6.82 | 9 | – | –
– | – | CCCNCC(O)COc1ccccc1C(=O)CCc1ccccc1 (stereo not given) [PROPAFENONE] | 7.06 | 16 | 65% | –
6.02 | – | COc1ccc(N2CCN(CC(O)COc3ccccc3C(=O)CCc3ccccc3)CC2)cc1 (stereo not given) | 7.48 | 42 | 96% | 3.7
5.47 | 7.35 | COc1ccc(CCN(C)CCCC(C#N)(c2ccc(OC)c(OC)c2)C(C)C)cc1OC (stereo not given) | – | – | 79% | –
